Measurements reported in ChEMBL document CHEMBL4229415, “Design, synthesis and biological evaluation of novel series of 2H-benzo[b][1,4]oxazin-3(4H)-one and 2H-benzo[b][1,4]oxazine scaffold derivatives as PI3Kα inhibitors” (Bioorg Med Chem, 2018).

Tests used:
[1] = test system: MDA-MB-231; test: Antiproliferative activity against human MDA-MB-231 cells after 72 hrs by SRB assay; type: functional, cell-based; settings: MDA-MB-231, 72 h
[2] = test system: HCT-116; test: Antiproliferative activity against human HCT116 cells after 72 hrs by SRB assay; type: functional, cell-based; settings: HCT-116, 72 h
[3] = test system: SNU-638; test: Antiproliferative activity against human SNU638 cells after 72 hrs by SRB assay; type: functional, cell-based; settings: SNU-638, 72 h
[4] = target: Phosphatidylinositol 4,5-bisphosphate 3-kinase catalytic subunit beta isoform (Homo sapiens, UniProt P42338); test: Inhibition of recombinant human PI3K-beta using PIP2:3PS as substrate preincubated for 15 mins followed by ATP addition measured after 1 hr by ADP-Glo assay
How it was run: (§1)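 Luminescent ADP-production readout (PI3K-Glo Class I kit). Enzymes p110α/p85α, p110β/p85α, p120γ or p110δ/p85α diluted in reaction buffer with lipid substrate, preincubated with serially diluted compound 15 min at room temperature. ADP-Glo reagent 40 min, then detection reagent 40 min. IC50 by normalized nonlinear dose-response fit.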

[5] = species on record: Homo sapiens; test: Selectivity ratio of IC50 for recombinant human PI3K-beta to IC50 for recombinant human PI3K-alpha
How it was run: (§2)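 Ratios derived from isoform IC50 values obtained in the ADP-Glo lipid-kinase assay: each enzyme preincubated 15 min with compound and lipid substrate, reaction started with ATP (250 µM stock), 1 h at room temperature, luminescence read and IC50 fitted by normalized nonlinear regression.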

[6] = test system: MRC5; test: Antiproliferative activity against human MRC5 cells after 72 hrs by SRB assay; type: cell-based; settings: MRC5, 72 h
How it was run: (§3)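 Normal human cells (MRC5, HUVEC) exposed to graded compound concentrations for 72 h at 37 °C, 5% CO2, fixed with 10% TCA and stained by SRB. IC50 obtained by non-linear regression of percent growth against concentration.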

[7] = species on record: Homo sapiens; test: Selectivity ratio of IC50 for recombinant human PI3K-gamma to IC50 for recombinant human PI3K-alpha; how it was run: as §2
[8] = target: T1, Phosphatidylinositol 4,5-bisphosphate 3-kinase catalytic subunit alpha isoform (Homo sapiens, UniProt P42336); test: Inhibition of recombinant human PI3K-alpha using PIP2:3PS as substrate preincubated for 15 mins followed by ATP addition measured after 1 hr by ADP-Glo assay; how it was run: as §1
[9] = species on record: Homo sapiens; test: Selectivity ratio of IC50 for recombinant human PI3K-delta to IC50 for recombinant human PI3K-alpha; how it was run: as §2
[10] = target: T1, Phosphatidylinositol 4,5-bisphosphate 3-kinase catalytic subunit alpha isoform; test: Inhibition of PI3K-alpha in human HCT116 cells assessed as reduction in Akt phosphorylation at Thr-308 residue by Western blot analysis; type: cell-based
How it was run: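 Equal protein amounts separated by 10% SDS-PAGE, transferred to PVDF, probed with the indicated antibodies; β-actin as internal control.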

[11] = target: Phosphatidylinositol 4,5-bisphosphate 3-kinase catalytic subunit gamma isoform (Homo sapiens, UniProt P48736); test: Inhibition of recombinant human PI3K-gamma using PIP2:3PS as substrate preincubated for 15 mins followed by ATP addition measured after 1 hr by ADP-Glo assay; how it was run: as §1
[12] = test system: HUVEC; test: Antiproliferative activity against HUVEC after 72 hrs by SRB assay; type: cell-based; settings: Homo sapiens; how it was run: as §3
[13] = target: T2, Phosphatidylinositol 4,5-bisphosphate 3-kinase catalytic subunit delta isoform (Homo sapiens, UniProt O00329); test: Inhibition of recombinant human PI3K-delta using PIP2:3PS as substrate preincubated for 15 mins followed by ATP addition measured after 1 hr by ADP-Glo assay; how it was run: as §1
T2 sequence (O00329 whole entry): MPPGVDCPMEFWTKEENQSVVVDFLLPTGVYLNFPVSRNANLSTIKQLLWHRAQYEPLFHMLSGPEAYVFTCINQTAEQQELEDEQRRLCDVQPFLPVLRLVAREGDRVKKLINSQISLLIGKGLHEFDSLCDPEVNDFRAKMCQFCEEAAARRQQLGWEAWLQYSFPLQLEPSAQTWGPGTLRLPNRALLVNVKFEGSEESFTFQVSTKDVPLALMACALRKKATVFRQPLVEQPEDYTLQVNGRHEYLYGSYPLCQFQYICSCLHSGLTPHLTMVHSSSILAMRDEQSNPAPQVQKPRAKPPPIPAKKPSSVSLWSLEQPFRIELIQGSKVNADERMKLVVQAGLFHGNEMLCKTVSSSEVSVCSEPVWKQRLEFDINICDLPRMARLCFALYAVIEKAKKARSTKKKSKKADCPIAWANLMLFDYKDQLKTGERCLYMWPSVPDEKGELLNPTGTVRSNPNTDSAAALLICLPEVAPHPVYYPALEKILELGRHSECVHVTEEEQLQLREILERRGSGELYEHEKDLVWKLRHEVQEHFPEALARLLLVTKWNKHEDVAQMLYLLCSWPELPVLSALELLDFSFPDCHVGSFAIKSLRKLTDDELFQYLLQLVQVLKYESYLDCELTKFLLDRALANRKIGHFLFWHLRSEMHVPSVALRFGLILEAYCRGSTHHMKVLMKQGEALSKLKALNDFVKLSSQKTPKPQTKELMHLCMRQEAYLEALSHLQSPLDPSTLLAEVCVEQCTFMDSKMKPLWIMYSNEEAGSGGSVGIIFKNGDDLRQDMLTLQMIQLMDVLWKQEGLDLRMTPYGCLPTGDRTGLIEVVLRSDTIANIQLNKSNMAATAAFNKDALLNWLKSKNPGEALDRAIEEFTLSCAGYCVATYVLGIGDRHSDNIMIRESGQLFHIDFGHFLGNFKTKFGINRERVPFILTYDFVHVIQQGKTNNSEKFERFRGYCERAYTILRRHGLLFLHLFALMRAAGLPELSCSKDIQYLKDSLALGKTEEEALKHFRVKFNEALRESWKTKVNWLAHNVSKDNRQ

T1 sequence (P42336 whole entry, canonical isoform): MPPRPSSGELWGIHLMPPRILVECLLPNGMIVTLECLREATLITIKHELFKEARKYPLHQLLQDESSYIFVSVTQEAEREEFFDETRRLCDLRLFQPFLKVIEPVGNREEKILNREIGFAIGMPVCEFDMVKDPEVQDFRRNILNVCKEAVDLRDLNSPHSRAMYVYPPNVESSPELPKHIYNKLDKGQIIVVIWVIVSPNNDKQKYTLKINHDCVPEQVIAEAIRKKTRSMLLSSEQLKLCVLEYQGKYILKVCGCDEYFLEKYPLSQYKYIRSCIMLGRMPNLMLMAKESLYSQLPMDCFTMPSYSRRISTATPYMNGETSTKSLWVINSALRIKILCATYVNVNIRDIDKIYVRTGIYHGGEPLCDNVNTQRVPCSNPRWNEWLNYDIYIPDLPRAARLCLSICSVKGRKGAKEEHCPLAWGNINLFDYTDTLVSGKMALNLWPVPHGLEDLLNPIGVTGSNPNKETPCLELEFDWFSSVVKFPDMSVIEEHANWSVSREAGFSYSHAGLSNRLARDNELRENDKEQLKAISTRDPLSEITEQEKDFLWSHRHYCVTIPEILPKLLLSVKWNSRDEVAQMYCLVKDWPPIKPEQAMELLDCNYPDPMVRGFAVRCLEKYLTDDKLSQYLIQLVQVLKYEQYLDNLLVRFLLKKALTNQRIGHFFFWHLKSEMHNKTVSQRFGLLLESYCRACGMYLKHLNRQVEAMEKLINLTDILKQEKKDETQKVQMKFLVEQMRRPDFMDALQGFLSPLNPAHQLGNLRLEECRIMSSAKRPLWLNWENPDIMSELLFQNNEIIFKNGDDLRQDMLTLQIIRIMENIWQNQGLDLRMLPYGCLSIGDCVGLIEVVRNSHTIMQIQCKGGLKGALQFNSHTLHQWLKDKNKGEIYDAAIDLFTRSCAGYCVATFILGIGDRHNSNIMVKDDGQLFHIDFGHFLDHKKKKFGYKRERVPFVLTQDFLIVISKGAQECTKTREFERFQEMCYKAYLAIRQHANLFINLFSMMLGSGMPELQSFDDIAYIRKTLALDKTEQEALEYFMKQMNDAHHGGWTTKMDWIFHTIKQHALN
Phosphatidylinositol 4,5-bisphosphate 3-kinase catalytic subunit gamma isoform, sequence (P48736 whole entry, canonical isoform): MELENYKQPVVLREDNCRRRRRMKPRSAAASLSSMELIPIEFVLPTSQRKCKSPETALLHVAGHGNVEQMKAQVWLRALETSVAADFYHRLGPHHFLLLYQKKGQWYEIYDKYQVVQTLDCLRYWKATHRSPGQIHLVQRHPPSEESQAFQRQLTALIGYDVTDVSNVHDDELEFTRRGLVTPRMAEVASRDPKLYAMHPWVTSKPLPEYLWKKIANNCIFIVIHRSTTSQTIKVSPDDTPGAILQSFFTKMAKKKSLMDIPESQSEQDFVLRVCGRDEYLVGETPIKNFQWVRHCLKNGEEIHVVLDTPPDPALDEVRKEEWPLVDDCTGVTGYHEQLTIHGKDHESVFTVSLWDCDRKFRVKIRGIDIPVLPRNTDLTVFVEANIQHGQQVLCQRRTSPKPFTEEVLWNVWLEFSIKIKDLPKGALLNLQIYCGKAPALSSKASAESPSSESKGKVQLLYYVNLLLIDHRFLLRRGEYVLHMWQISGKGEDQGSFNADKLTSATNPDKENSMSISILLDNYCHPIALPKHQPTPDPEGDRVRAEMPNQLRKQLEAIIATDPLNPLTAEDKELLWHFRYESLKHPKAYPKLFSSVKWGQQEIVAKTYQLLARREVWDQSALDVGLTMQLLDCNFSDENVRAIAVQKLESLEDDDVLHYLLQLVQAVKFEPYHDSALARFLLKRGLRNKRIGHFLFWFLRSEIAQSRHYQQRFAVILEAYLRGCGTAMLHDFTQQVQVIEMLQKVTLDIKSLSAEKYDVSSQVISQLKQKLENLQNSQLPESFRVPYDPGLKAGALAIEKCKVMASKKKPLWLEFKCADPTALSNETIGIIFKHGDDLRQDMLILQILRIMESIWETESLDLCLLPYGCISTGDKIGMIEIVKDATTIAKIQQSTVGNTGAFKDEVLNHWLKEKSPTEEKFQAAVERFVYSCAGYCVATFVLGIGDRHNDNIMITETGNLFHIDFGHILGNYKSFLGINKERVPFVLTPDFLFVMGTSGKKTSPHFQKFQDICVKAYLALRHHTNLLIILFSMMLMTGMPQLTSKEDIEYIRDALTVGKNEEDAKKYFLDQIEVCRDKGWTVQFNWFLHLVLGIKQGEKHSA
Phosphatidylinositol 4,5-bisphosphate 3-kinase catalytic subunit beta isoform, sequence (P42338 whole entry, canonical isoform): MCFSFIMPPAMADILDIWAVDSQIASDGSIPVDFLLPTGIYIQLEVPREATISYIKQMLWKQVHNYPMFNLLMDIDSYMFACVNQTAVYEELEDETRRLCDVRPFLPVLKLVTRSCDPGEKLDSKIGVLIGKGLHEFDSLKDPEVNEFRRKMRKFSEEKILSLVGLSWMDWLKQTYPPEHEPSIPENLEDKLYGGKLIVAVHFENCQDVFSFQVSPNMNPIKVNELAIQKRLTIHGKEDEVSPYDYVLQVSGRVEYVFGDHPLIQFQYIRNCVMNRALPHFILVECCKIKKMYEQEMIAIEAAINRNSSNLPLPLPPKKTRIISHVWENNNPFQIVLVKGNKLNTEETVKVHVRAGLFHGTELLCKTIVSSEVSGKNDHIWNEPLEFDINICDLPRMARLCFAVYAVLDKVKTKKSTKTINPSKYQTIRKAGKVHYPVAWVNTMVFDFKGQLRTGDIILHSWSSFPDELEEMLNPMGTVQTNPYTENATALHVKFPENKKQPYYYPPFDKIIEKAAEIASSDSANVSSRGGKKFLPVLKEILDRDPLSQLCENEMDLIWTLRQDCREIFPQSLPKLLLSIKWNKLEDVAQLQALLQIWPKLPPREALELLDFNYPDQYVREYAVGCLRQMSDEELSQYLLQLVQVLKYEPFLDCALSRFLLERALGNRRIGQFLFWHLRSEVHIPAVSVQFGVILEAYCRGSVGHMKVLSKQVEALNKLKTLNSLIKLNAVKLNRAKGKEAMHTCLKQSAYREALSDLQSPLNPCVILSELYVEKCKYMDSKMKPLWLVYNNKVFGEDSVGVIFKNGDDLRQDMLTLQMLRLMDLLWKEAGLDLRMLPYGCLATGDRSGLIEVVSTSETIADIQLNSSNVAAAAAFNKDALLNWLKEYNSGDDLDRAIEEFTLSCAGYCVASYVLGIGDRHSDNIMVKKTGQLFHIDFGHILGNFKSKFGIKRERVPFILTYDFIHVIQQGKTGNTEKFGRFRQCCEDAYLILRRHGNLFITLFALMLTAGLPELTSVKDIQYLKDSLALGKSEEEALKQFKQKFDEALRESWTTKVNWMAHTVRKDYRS

Row | SMILES | IC50 [1] | IC50 [2] | IC50 [3] | other results
1 | CCCCS(=O)(=O)Nc1cc(-c2ccc3c(c2)N(CCCN(C)C)C(=O)CO3)cnc1OC | 9.35 µM | 8.43 µM | 8.97 µM | 
2 | COc1ncc(-c2ccc3c(c2)N=C(N2CCN(CCO)CC2)CO3)cc1NS(=O)(=O)c1ccc(F)cc1F | 8.26 µM | 6.18 µM | 7.39 µM | 
3 | CCCCS(=O)(=O)Nc1cc(-c2ccc3c(c2)N(CCCn2ccccc2=O)C(=O)CO3)cnc1OC | 47.9 µM | 42.6 µM | 44.3 µM | 
4 | COC(=O)CCN1CCN(C2=Nc3cc(-c4cnc(OC)c(NS(=O)(=O)c5ccc(F)cc5F)c4)ccc3OC2)CC1 | 22.8 µM | 18.6 µM | 24.9 µM | 
5 | CCCCS(=O)(=O)Nc1cc(-c2ccc3c(c2)N(CCCn2ccnc2)C(=O)CO3)cnc1OC | 40.4 µM | 32.9 µM | 32.7 µM | 
6 | COc1ncc(-c2ccc3c(c2)N(CCCn2ccccc2=O)C(=O)CO3)cc1NS(=O)(=O)c1ccc(F)cc1F | 12.4 µM | 4.23 µM | 6.76 µM | 
7 | CCCCS(=O)(=O)Nc1cc(-c2ccc3c(c2)N(CCC(=O)N2CCOCC2)C(=O)CO3)cnc1OC | 43.8 µM | 23.5 µM | 41.9 µM | 
8 | CCCCS(=O)(=O)Nc1cc(-c2ccc3c(c2)N(CCCN(CC)CC)C(=O)CO3)cnc1OC | 13.8 µM | 14.6 µM | 17.6 µM | 
9 | COc1ncc(-c2ccc3c(c2)N(Cc2ccncc2)C(=O)CO3)cc1NS(=O)(=O)c1ccc(F)cc1F | 5.49 µM | 2.22 µM | 6.96 µM | 
10 | CCOC(=O)CN1CCN(C2=Nc3cc(-c4cnc(OC)c(NS(=O)(=O)c5ccc(F)cc5F)c4)ccc3OC2)CC1 | 17.2 µM | 14.5 µM | 21.4 µM | 
11 | CCCCS(=O)(=O)Nc1cc(-c2ccc3c(c2)N(CCCn2cccn2)C(=O)CO3)cnc1OC | 37.9 µM | 33.6 µM | 36.2 µM | 
12 | CCCCS(=O)(=O)Nc1cc(-c2ccc3c(c2)N(Cc2ccncc2)C(=O)CO3)cnc1OC | 37.9 µM | 41.4 µM | 46.5 µM | 
13 | CCCCS(=O)(=O)Nc1cc(-c2ccc3c(c2)N(CCN2CCOCC2)C(=O)CO3)cnc1OC | 19.5 µM | 15.8 µM | 20.4 µM | 
14 | COc1ncc(-c2ccc3c(c2)N(CCN2CCOCC2)C(=O)CO3)cc1NS(=O)(=O)c1ccc(F)cc1F | 1.82 µM | 2.4 µM | 2.38 µM | 

Further lines, with some results ahead:

Row | IC50 [1] | IC50 [2] | IC50 [3] | SMILES | other results
15 | 4.23 µM | 4.62 µM | 5.01 µM | CCCCS(=O)(=O)Nc1cc(-c2ccc3c(c2)N(CCCN2CCOCC2)C(=O)CO3)cnc1OC | 
16 | 0.56 µM |  |  | Cn1c(=O)n(-c2ccc(C(C)(C)C#N)cc2)c2c3cc(-c4cnc5ccccc5c4)ccc3ncc21 [DACTOLISIB] | 
17 | 4.98 µM | 1.24 µM | 7.84 µM | COc1ncc(-c2ccc3c(c2)N(Cc2ccc(F)cc2)C(=O)CO3)cc1NS(=O)(=O)c1ccc(F)cc1F | 
18 | 3.26 µM | 3.18 µM | 5.77 µM | COc1ncc(-c2ccc3c(c2)N(CCC(=O)N2CCOCC2)C(=O)CO3)cc1NS(=O)(=O)c1ccc(F)cc1F | 
19 | 4.78 µM | 3.26 µM | 4.97 µM | COc1ncc(-c2ccc3c(c2)N=C(N2CCN(CCCO)CC2)CO3)cc1NS(=O)(=O)c1ccc(F)cc1F | 
20 | 0.49 µM | 0.58 µM | 0.52 µM | COc1ncc(-c2ccc3c(c2)N(CCCN2CCOCC2)C(=O)CO3)cc1NS(=O)(=O)c1ccc(F)cc1F | IC50 [4]: 0.382 µM; Ratio IC50 [5]: 14.3; IC50 [6]: 32.8 µM; Ratio IC50 [7]: 7; IC50 [8]: 0.0267 µM; Ratio IC50 [9]: 15.9; inhibition [10]: Dose-dependent effect; IC50 [11]: 0.185 µM; IC50 [12]: 15.6 µM; IC50 [13]: 0.425 µM
